According to article PMC3130141 (Archives of Drug Information, 2011):

Tests used:
[1] = tested on: Western patients with solid tumors; conditions: cited from earlier work
[2] = tested on: broad panel of solid and hematologic tumor cell lines; conditions: cited from earlier work
[3] = Plasma pharmacokinetics, non-compartmental analysis; assay type: in vivo, human; conditions: for clearance / AUC(0-inf) / AUC(0-t) / Cmax / MRT / Vd / concentration at 24 h / half-life: human, plasma
Method in brief: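 Plasma was sampled pre- and post-dose daily on days 1–8 of cycle 1 and on day 1 of cycle 2, after a 1-h iv infusion. Analysis was non-compartmental: Cmax by inspection; λz by log-linear terminal regression; AUC0–24h by linear trapezoidal rule, extrapolated to infinity via λz; CL as dose/AUC. Values are geometric mean (CV%) per cohort.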

[4] = tested on: human tumor xenograft models including a primary bladder tumor model and the rituximab-insensitive non-Hodgkin's lymphoma model, DoHH2T53; conditions: cited from earlier work
[5] = tested on: Japanese patients with advanced solid tumors; assay: Adverse events by CTCAE version 3.0, Phase I dose-escalation study; assay type: in vivo, human

In the case of Cc1ccc(C(=O)N(CCCN)C(c2nc3snc(C)c3c(=O)n2Cc2ccccc2)C(C)C)cc1 (stereo not shown) [AZD4877], the “Monoaster formation (proof of mechanism)” value ([1]; 25 mg, clinical setting) is listed as “evidence of monoaster formation”, the “Tolerability in Western patients” value ([1]; 25 mg) is listed as “acceptable tolerability profile” and the “Toxicity at 30 mg” value ([1]; 30 mg, parallel US study) is listed as “experienced neutropenia”. For the same compound, the “Recommended dose for further evaluation” value ([1]; parallel US study) was 25 mg, the “Best objective tumor response in Western patients” value ([1]; weekly treatment) was “stable disease ≥12 weeks” and the “Growth of tumor cell lines” value [2] was “inhibit growth”. The “Dose proportionality of exposure” value ([3]; 10-25 mg) was “not fully dose proportional”, the clearance ([3]; intravenous, 25 mg) was 325 to 373 mL/min and the AUC(0-inf) ([3]; iv, 10 mg) was 447 ng·h/mL. For the same compound, the AUC(0-t) ([3]; iv, 10 mg) was 234 ng·h/mL, the Cmax ([3]; iv, 10 mg) was 63.4 ng/mL and the MRT ([3]; iv, 10 mg) was 34.2 h. For the same compound, the Vd ([3]; iv, 10 mg) was 766 L, the clearance ([3]; iv, 10 mg) was 373 mL/min and the concentration at 24 h ([3]; iv, 10 mg) was 4.9 ng/mL. The half-life ([3]; iv, 10 mg) was 28.7 h, the AUC(0-inf) ([3]; iv, 15 mg) was 671 ng·h/mL and the AUC(0-t) ([3]; iv, 15 mg) was 424 ng·h/mL. For the same compound, the Cmax ([3]; iv, 15 mg) was 99.7 ng/mL, the MRT ([3]; iv, 15 mg) was 22.9 h and the Vd ([3]; iv, 15 mg) was 512 L. It also gave a clearance ([3]; iv, 15 mg) of 372 mL/min, a concentration at 24 h ([3]; iv, 15 mg) of 7.8 ng/mL and a half-life ([3]; iv, 15 mg) of 20.3 h. For the same compound, the AUC(0-inf) ([3]; iv, 20 mg) was 1430 ng·h/mL, the AUC(0-t) ([3]; iv, 20 mg) was 882 ng·h/mL and the Cmax ([3]; iv, 20 mg) was 218 ng/mL. It also gave an MRT ([3]; iv, 20 mg) of 22.4 h, a Vd ([3]; iv, 20 mg) of 314 L and a clearance ([3]; iv, 20 mg) of 233 mL/min. The concentration at 24 h ([3]; iv, 20 mg) was 14.9 ng/mL, the half-life ([3]; iv, 20 mg) was 21.3 h and the AUC(0-inf) ([3]; iv, 25 mg) was 1280 ng·h/mL. For the same compound, the AUC(0-t) ([3]; iv, 25 mg) was 838 ng·h/mL, the Cmax ([3]; iv, 25 mg) was 224 ng/mL and the MRT ([3]; iv, 25 mg) was 22.2 h. The Vd ([3]; iv, 25 mg) was 432 L, the clearance ([3]; iv, 25 mg) was 325 mL/min and the concentration at 24 h ([3]; iv, 25 mg) was 13.6 ng/mL. The half-life ([3]; iv, 25 mg) was 21.1 h, the “Activity in human tumor xenograft models” value [4] was “activity was observed” and the “Anorexia, patients with CTCAE grade ≥3 event” value ([5]; 10 mg (N = 3)) was 0 N (%). The “Any grade ≥3 event, patients with CTCAE grade ≥3 event” value ([5]; 10 mg (N = 3)) was 0 N (%), the “Constipation, CTCAE any grade, patients with AEs” value ([5]; 10 mg (N = 3)) was 1 (33) N (%) and the “Constipation, patients with CTCAE grade ≥3 event” value ([5]; 10 mg (N = 3)) was 0 N (%). The “Diarrhea, CTCAE any grade, patients with AEs” value ([5]; 10 mg (N = 3)) was 2 (67) N (%), the “Dizziness, CTCAE any grade, patients with AEs” value ([5]; 10 mg (N = 3)) was 2 (67) N (%) and the “Fatigue, CTCAE any grade, patients with AEs” value ([5]; 10 mg (N = 3)) was 1 (33) N (%). The “Fatigue, patients with CTCAE grade ≥3 event” value ([5]; 10 mg (N = 3)) was 0 N (%), the “Febrile neutropenia, patients with CTCAE grade ≥3 event” value ([5]; 10 mg (N = 3)) was 0 N (%) and the “Insomnia, CTCAE any grade, patients with AEs” value ([5]; 10 mg (N = 3)) was 1 (33) N (%). For the same compound, the “Nasopharyngitis, CTCAE any grade, patients with AEs” value ([5]; 10 mg (N = 3)) was 0 N (%), the “Nausea, CTCAE any grade, patients with AEs” value ([5]; 10 mg (N = 3)) was 2 (67) N (%) and the “Neutropenia, patients with CTCAE grade ≥3 event” value ([5]; 10 mg (N = 3)) was 0 N (%). For the same compound, the “Pyrexia, CTCAE any grade, patients with AEs” value ([5]; 10 mg (N = 3)) was 0 N (%), the “Rash, CTCAE any grade, patients with AEs” value ([5]; 10 mg (N = 3)) was 0 N (%) and the “Urinary tract infection, patients with CTCAE grade ≥3 event” value ([5]; 10 mg (N = 3)) was 0 N (%). The “Anorexia, patients with CTCAE grade ≥3 event” value ([5]; 15 mg (N = 3)) was 0 N (%), the “Any grade ≥3 event, patients with CTCAE grade ≥3 event” value ([5]; 15 mg (N = 3)) was 0 N (%) and the “Constipation, CTCAE any grade, patients with AEs” value ([5]; 15 mg (N = 3)) was 0 N (%). The “Constipation, patients with CTCAE grade ≥3 event” value ([5]; 15 mg (N = 3)) was 0 N (%), the “Diarrhea, CTCAE any grade, patients with AEs” value ([5]; 15 mg (N = 3)) was 1 (33) N (%) and the “Dizziness, CTCAE any grade, patients with AEs” value ([5]; 15 mg (N = 3)) was 0 N (%). For the same compound, the “Fatigue, CTCAE any grade, patients with AEs” value ([5]; 15 mg (N = 3)) was 1 (33) N (%).
